Data: ChEMBL document CHEMBL1128413, “The serotonin 5-HT4 receptor. 1. Design of a new class of agonists and receptor map of the agonist recognition site” (J Med Chem, 1995)

Key:
[1] = target: T1, Alpha-1A adrenergic receptor (Bos taurus) (UniProt P18130); assay: Binding affinity was evaluated by Alpha-1 adrenergic receptor in calf cortex by displacing prazosin
T1 sequence (whole entry): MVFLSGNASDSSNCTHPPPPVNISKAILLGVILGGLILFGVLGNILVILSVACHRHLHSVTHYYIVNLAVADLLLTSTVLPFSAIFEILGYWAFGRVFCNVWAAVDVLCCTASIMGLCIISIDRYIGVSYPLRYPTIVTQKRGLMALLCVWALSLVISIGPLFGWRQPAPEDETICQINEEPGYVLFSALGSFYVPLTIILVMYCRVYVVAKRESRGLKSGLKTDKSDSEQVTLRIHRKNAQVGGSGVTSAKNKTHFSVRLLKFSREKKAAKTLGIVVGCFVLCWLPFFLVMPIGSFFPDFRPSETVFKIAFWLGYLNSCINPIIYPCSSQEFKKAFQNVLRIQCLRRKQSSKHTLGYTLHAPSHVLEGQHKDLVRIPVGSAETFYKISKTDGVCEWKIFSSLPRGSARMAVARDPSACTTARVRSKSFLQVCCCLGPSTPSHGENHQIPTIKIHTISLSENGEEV
Method in brief: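 Radioligand displacement with [3H]prazosin on calf cortex membranes; Ki reported.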

[2] = target: D(2) dopamine receptor (Bos taurus) (UniProt P20288); assay: Binding affinity was evaluated by Dopamine receptor D2 binding in the calf striatum by displacing spiperone; type: tissue-based
Sequence of D(2) dopamine receptor (Bos taurus) (P20288 whole entry): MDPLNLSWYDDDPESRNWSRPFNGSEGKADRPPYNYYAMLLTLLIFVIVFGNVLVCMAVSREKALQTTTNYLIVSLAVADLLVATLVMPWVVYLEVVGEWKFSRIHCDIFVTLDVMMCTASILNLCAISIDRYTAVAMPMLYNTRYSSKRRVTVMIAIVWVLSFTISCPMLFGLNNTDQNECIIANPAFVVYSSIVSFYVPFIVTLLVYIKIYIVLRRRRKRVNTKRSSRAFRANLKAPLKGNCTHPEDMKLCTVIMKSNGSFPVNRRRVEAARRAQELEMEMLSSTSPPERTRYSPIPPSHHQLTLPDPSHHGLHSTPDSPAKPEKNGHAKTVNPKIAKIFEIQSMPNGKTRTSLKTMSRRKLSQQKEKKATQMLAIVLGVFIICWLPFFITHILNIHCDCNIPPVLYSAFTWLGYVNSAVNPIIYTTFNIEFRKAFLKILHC
Method in brief: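 Radioligand displacement with [3H]spiperone on calf striatum membranes; Ki reported.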

[3] = target: 5-hydroxytryptamine receptor 2A (Rattus norvegicus) (UniProt P14842); assay: Binding affinity was evaluated by 5-hydroxytryptamine 2A receptor […] in the rat cortex by displacing ketanserin
Sequence of 5-hydroxytryptamine receptor 2A (Rattus norvegicus) (P14842 whole entry): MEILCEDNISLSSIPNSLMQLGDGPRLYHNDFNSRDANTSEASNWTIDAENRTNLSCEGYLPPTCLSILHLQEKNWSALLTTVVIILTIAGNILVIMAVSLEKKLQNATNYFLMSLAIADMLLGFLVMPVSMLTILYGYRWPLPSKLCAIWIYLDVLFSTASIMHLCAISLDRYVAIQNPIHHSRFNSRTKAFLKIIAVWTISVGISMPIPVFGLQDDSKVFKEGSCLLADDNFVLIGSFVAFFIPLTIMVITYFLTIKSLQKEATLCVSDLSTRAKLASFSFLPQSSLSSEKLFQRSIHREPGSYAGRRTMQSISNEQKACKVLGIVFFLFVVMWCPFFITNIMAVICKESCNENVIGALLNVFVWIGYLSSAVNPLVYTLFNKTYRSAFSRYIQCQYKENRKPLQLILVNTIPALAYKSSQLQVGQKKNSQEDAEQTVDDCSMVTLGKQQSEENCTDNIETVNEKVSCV
Method in brief: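 Radioligand displacement with [3H]ketanserin on rat cortex membranes; Ki reported.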

[4] = target: 5-hydroxytryptamine receptor 4 (Cavia porcellus) (UniProt O70528); assay: 5-hydroxytryptamine 4 receptor agonist activity in the guinea pig ileum assay; type: functional, tissue-based
Sequence of 5-hydroxytryptamine receptor 4 (Cavia porcellus) (O70528 whole entry): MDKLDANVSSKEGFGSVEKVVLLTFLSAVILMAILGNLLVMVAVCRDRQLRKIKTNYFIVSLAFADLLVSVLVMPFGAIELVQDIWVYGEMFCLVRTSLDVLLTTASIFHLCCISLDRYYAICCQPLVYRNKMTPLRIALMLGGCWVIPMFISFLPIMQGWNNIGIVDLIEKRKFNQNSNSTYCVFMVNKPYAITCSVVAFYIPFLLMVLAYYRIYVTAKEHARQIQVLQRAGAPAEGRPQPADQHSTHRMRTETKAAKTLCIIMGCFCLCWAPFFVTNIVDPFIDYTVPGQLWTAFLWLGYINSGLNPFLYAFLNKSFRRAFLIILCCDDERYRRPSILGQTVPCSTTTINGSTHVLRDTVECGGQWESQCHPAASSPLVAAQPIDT
Method in brief: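 Guinea pig ileum longitudinal muscle strips in tyrode solution with 0.1 μM methysergide. Twitch contractions (2–3 s) evoked by field stimulation with square-wave pulses (0.1 Hz, 2 ms) via platinum electrodes. Once a stable submaximal response is reached, noncumulative concentration–response curves are built for enhancement of twitch. Readouts are pD2 and efficacy relative to 5-HT.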

[5] = target: D(1A) dopamine receptor (Bos taurus) (UniProt Q95136); details: Striatum
Sequence of D(1A) dopamine receptor (Bos taurus) (Q95136 whole entry): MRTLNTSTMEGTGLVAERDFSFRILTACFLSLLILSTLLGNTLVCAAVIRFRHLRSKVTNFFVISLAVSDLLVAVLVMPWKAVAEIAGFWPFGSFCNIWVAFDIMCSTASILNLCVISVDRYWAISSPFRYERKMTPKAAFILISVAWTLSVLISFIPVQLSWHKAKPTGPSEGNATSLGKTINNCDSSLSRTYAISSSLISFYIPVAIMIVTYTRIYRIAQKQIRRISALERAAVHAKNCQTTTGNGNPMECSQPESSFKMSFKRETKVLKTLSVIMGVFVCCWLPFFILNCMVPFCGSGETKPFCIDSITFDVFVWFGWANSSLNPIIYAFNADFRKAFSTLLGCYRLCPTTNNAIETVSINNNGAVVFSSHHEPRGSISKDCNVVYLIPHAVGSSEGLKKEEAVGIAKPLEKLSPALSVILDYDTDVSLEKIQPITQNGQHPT

[6] = target: 5-hydroxytryptamine receptor 4 (Cavia porcellus) (UniProt O70528); assay: Compound was evaluated for the relative potency with respect to serotonin against 5-hydroxytryptamine 4 receptor; type: functional
[7] = target: T2, Serotonin 3 receptor (5HT3) (Mus musculus) (UniProt Q9JHJ5+P23979)
[8] = target: T3, Serotonin 3 receptor (5HT3) (Mus musculus, UniProt Q9JHJ5+P23979); assay: Compound was evaluated for the binding affinity at 5- HT3 receptor subtype; type: protein assay
T3 sequence (Q9JHJ5 whole entry): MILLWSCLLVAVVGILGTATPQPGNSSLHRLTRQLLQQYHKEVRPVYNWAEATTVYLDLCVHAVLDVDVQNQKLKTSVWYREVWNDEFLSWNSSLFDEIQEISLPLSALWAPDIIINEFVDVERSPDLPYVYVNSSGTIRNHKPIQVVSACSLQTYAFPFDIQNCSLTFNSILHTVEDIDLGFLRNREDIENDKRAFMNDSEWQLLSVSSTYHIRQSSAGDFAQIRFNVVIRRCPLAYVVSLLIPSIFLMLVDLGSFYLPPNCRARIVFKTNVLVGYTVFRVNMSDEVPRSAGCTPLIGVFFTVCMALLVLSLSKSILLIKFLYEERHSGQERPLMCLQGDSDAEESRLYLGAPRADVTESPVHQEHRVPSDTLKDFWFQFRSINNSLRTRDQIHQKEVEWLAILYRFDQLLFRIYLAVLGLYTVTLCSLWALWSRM
T3 sequence (P23979 whole entry): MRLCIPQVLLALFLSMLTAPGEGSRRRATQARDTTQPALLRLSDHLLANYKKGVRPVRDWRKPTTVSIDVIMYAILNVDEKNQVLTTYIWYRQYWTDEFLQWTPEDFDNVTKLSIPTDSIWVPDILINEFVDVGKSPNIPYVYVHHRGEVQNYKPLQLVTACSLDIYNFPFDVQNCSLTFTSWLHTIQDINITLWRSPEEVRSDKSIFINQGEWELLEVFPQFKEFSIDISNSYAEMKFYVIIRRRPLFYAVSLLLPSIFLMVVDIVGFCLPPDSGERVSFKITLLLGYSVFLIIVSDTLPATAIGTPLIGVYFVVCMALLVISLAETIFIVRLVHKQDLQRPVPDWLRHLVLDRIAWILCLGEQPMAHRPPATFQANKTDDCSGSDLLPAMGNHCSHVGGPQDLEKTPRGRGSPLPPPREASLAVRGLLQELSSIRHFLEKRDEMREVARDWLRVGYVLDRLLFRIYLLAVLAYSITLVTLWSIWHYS
Method in brief: (§1)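 Radioligand binding to native tissue membranes. Each receptor used its own tissue and [³H]radioligand: 5-HT2A in rat cortex with [³H]ketanserin, 5-HT3 in mouse N1E-115 cells with [³H]tropisetron, α1 in calf cortex with [³H]prazosin, and D2 in calf striatum with [³H]spiperone. Affinity is reported as Ki.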

[9] = target: T2, Serotonin 3 receptor (5HT3) (Mus musculus); remark: listed apart in the source
D(2) dopamine receptor = D(2) dopamine receptor (Bos taurus, UniProt P20288); assay: Compound was evaluated for the binding affinity at Dopamine receptor D2; method in brief: as §1
Sequence of D(2) dopamine receptor (P20288 whole entry): as the sequence (P20288 whole entry) above

[10] = target: Serotonin 3 (5-HT3) receptor (Homo sapiens) (UniProt P46098+A5X5Y0+O95264+Q70Z44+Q8WXA8); assay: 5-hydroxytryptamine 3 receptor agonism in the guinea pig ileum by functional 5-HT3 receptor assay; type: tissue-based; details: Cavia porcellus, target entry is the homologue from another species
Method in brief: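 Guinea pig ileum in tyrode solution containing 0.1 μM methysergide. 5-HT3 receptor-mediated contractions recorded isotonically; concentration–response curves built noncumulatively.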

[11] = target: D(1A) dopamine receptor (Bos taurus) (UniProt Q95136); assay: Binding affinity was evaluated by dopamine receptor D1 […] in the calf striatum by displacing SCH 23390; type: tissue-based
Method in brief: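 Radioligand displacement with [3H]SCH 23390 on calf striatum membranes; Ki reported.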

[12] = test system: 5-HT1A receptor (Sus scrofa); assay: Binding affinity was evaluated by 5-hydroxytryptamine 1A receptor […] in the pig cortex by displacing 8-OH-DPAT

| Compound | pKD [1] | pKD [2] | pKD [3] | pD2 [4] | pKD [5] | Potency relative to serotonin [6] | pKD [7] | Ki [8] [nM] | pKD [9] | Ki (D(2) dopamine receptor) [nM] | pD2 [10] | pKD [11] | pKD [12] |
| --- | --- | --- | --- | --- | --- | --- | --- | --- | --- | --- | --- | --- | --- |
| COc1cc(N)c(Cl)cc1C(=O)N[C@H]1CN2CCC1CC2 | < 5 | < 5 | < 5 | 6.8 | < 5 | 1.9 | 9.5 | – | – | – | – | – | – |
| CCN(CC)CCNC(=O)c1cc(Cl)c(N)cc1OC [METOCLOPRAMIDE] | < 5 | 7.1 | 5.4 | 5.6 | < 5 | 1 | – | 200 | 6.7 | 80 | – | – | – |
| NCCc1c[nH]c2ccc(O)cc12 | – | – | – | 8.4 | – | 1 | – | – | – | – | – | – | – |
| N=C(N)N/N=C/c1c[nH]c2ccc(O)cc12 | < 5.5 | < 5 | 6.6 | 8.8 | – | 1.5 | – | – | – | – | < 5 | 5.4 | 7.2 |
| COc1cc(N)c(Cl)cc1C(=O)N[C@H]1CCN(CCCOc2ccc(F)cc2)C[C@H]1OC | – | 6.5 | – | 6 | 5.2 | 0.7 | 7.2 | – | – | – | – | – | – |
